A selection: hits, their analogues and other compounds. The true share with any hit is near 2.1%.
dFosB act-1 = activators of delta FosB homodimer, primary screen, biochemical, fluorescence polarization, TAMRA-CDK5 oligo, single point | purified delta FosB; percent of positive-control signal above neutral wells | activation, % at 25 µM | actives 0.99% (n = 340,000) | AID 493131, 2011;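 active = mean activation above about 17%, with every replicate also reaching it, limit read from the data, passing the limit was not always enough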
PKA-R2B act = activators of PKA-R2B holoenzyme, primary screen, biochemical, fluorescence polarization, Cy5-IP20, human; cAMP-dependent protein kinase catalytic subunit beta (Homo sapiens) + cAMP-dependent …; PKA-R2B holoenzyme dissociation; R2B truncated from residue 108, S112A mutant; 0% DMSO only, 100% 113 µM cGMP; activation, % at 11.4 µM; actives 0.079% (n = 340,000); AID 504700, 2011;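 active = activation above a cutoff set at the mean over all compounds plus 3 SD, cut at about 18% in these data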;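 also: higher means more holoenzyme dissociation and a rise in polarization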
Target sequence (P31323 whole entry, looked up, other chains not shown, the tested form may be a part): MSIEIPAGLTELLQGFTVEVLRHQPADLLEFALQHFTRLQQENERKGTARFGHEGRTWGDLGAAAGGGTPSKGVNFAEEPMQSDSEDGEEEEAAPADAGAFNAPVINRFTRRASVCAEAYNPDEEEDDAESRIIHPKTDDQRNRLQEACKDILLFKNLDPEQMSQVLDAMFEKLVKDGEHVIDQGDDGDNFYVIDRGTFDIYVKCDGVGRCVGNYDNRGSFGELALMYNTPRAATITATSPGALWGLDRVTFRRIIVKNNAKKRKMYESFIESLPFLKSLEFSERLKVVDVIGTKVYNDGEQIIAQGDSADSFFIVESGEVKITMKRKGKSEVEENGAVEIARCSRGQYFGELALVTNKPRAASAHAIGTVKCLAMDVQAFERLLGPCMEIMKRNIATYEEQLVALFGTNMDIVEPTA
PKA-R1A act = activators of PKA-R1A holoenzyme, primary screen, biochemical, fluorescence polarization, Cy5-IP20, bovine R1A, mouse PKAc; cAMP-dependent protein kinase type I-alpha regulatory subunit (Bos taurus) + …; PKA-R1A dissociation; scaled: DMSO 0%, 113 µM cGMP 100%; activation, % at 11.4 µM; actives 0.083% (n = 340,000);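 active = percent activation above the mean of all tested compounds plus 3 SD, cut at about 19% in these data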;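 also: higher means more PKAc released from R1A so a rise in polarization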
SR-BI HDL uptake = inhibitors of SR-BI mediated HDL lipid uptake, primary screen, ldlA[mSR-BI] cells, fluorescence, single point | inhibition, % at 12.5 µM | actives 0.96% (n = 320,000) | AID 488896, 2010 | Scavenger receptor class B member 1 (Mus musculus), Q61009 | ldlA[mSR-BI] CHO cells, DiI-HDL uptake fluorescence, 3 h;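 active = mean replicate inhibition of at least 70% and a set share of replicates each scoring 70 or more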;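 also: 0% = median of neutral control wells and 100% = median of positive control wells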
CDK5 p35 inh = inhibitors of human CDK5/p35 kinase, primary screen, biochemical, single concentration; Cyclin-dependent kinase 5 (Homo sapiens) + Cyclin-dependent kinase 5 activator 1 (Homo …; Recombinant CDK5/p35, ADP-Glo luminescence, 60 min; inhibition, % at 10 µM; actives 0.01% (n = 330,000); AID 488839, 2010;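 active = highest replicate inhibition of at least 50% and at least 75% of replicates reaching 50%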;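 also: plate controls were DMSO neutral control for no effect and GW8510 at 10 µM for full effect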
SR-BI uptake up = activators of SR-BI mediated DiI-HDL uptake, primary screen, ldlA[mSR-BI] CHO cells, DiI fluorescence | actives 0.096% (n = 320,000) | activation, % at 12.5 µM | 3 h; 100 = double the neutral-control signal;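 active = mean replicate activation of at least 60% and every replicate at or above 60%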;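 also: 0% = median plate neutral-control signal and 100% = twice that signal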
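material = CHO ldlA[mSR-BI] cells | medium = Ham's F12 with 0.5% BSA, HEPES 25 mM, pH 7.4 | reagent = fluorescent DiI-HDL, 10 µg/mL final | compound dosing = single-point compound dose | incubation = 3 h, 37 °C | measured by = bottom-read fluorescence, 550/595 nm | measure = HDL uptake via cellular fluorescence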
dFosB act-2 = activators of mouse delta FosB DNA binding, confirmation, biochemical, fluorescence polarization, TAMRA-CDK5 oligo, cherry-picked samples; shares compounds with dFosB act-1; purified delta FosB; normalised: neutral wells 0, positive control 100; activation, % at 24.9 µM; 2,400 tested, under 10 active;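 active = highest replicate activation at or above 34% and every replicate reaching that threshold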;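 also: higher polarization means more probe DNA bound by delta FosB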
* hit, by the source's call; / = no result given.

SMILES	dFosB act-1	PKA-R2B act	PKA-R1A act	SR-BI HDL uptake	CDK5 p35 inh	SR-BI uptake up	dFosB act-2
Cc1ccccc1Nc1nc(N)c2ccccc2n1	-3	-8	-13	10	12	-10	/
CC(C)Oc1cccc(C2NC(=O)c3ccccc3O2)c1 (configuration not stated)	-12	-9	-4	/	-1	/	/
COc1ccc(C(CCN2CCN(c3ccccc3)CC2)c2c(OC)cc(OC)c3c(-c4ccccc4)cc(=O)oc23)cc1 (configuration not stated)	20*	-10	-5	-11	0	11	2
NC(=O)c1nsc(C(=O)N(c2ccccc2F)C(C(=O)NCc2ccccc2)c2ccc(O)cc2)c1N (configuration not stated)	32*	-6	-3	-8	0	8	4
C[C@H]1CN([C@@H](C)CO)C(=O)Cc2cc(NS(C)(=O)=O)ccc2O[C@@H]1CN(C)Cc1ccc(Cl)c(Cl)c1	11	16	-3	4	-1	-4	/
CN(C(=O)CSc1nnc(C2CC2)n1-c1ccccc1)C1CCS(=O)(=O)C1 (configuration not stated)	-8	-3	8	-8	0	8	/
Cc1ccc(NC(=O)c2cc(CC(C)C)nc3ccccc23)cc1	-16	8	-4	53	-1	-53	/
Cc1ccc2[nH]c(=O)c(-c3nc4cc(C)ccn4c3NCc3ccco3)cc2c1	32*	7	7	-23	1	23	-5
CN(CC1CCCN(CCc2ccc(Cl)cc2)C1)C(=O)c1ccco1 (configuration not stated)	3	-4	0	1	1	-1	/
NC(=O)CC(NC(=O)Cc1ccc(Br)cc1)c1ccc(NCc2ccc(F)cc2)c([N+](=O)[O-])c1 (configuration not stated)	53*	0	-5	-30	0	30	8
Cc1ccc(S(=O)(=O)N(C)c2ccc(OC(=O)CN3C(=O)NC4(CCCC4)C3=O)cc2)cc1C	25*	-3	-9	-17	1	17	3
COc1ccc2ccc(O)c(CN(C)CC(=O)Nc3ccccc3C(F)(F)F)c2c1	-12	-8	0	-14	0	14	/
CNC(=O)C[C@H]1C(=O)N(c2ccccc2)C[C@@H]1CSC	/	10	-16	/	/	/	/
Cc1cccc(NC(=O)Cn2c(=O)n(CCC(=O)NC3CCCC3)c(=O)c3ccccc32)c1	42*	-2	-2	-3	0	3	1
CC1CCc2sc(C(=O)N/N=C/c3ccc([N+](=O)[O-])cc3)cc2C1 (configuration not stated)	17*	-5	-5	-10	-1	10	-2
COc1cc(CCN2C(=O)c3cccc4cccc(c34)C2=O)c(S(=O)(=O)NCCCO)cc1OC	20*	-1	-10	11	1	-11	-1
Cc1ccc(-n2nc3c(N4CCC(C(=O)N5CCCCCC5)CC4)nnc(C)c3c2C)cc1	-2	-10	-17	32	/	-32	/
COc1ccccc1NC(=O)C/C(N)=N/OCC(=O)Nc1cccc(Cl)c1	-4	-2	-12	14	-1	-14	/

Screens as filed in PubChem BioAssay.
